Legend:
E. coli strain pb3 [1] = assay: Growth curve inhibition, clinical strain pb3; assay type: cell-based, Escherichia coli; conditions: for Concentration giving significant growth inhibition of pb3: 2-fold serial dilution 40 to 5 µM, triplicates, compared with WT peptide; for Effect on growth of pb3 (in words): AMP at 40 µM
Method in brief: (§1)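 Overnight E. coli clinical isolate cultures in Mueller–Hinton broth (150 rpm, 37°C) diluted 1:100 in MHB, with test peptide at 40 µM or in a 2-fold series from 40 to 5 µM, in triplicate. OD600 read every 30 min for 24 h with continuous shaking. Log-phase linear values were log2-transformed against time, slope taken as growth rate, normalized to a no-peptide control, and compared with wild-type peptide by Student's t test.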

[2] = system: clinically derived E. coli strains pb3, pb15 and pb35; assay: Growth inhibition across the clinical strains pb3, pb15 and pb35; assay type: cell-based, Escherichia coli; conditions: AMP at 40 µM
Method in brief: as §1

E. coli strain pb35 = assay: Growth curve inhibition, clinical strain pb35; assay type: cell-based, Escherichia coli; conditions: for Effect on growth of pb35 (in words): AMP at 40 µM
Method in brief: as §1

E. coli strain pb15 [3] = assay: Growth curve inhibition, clinical strain pb15; assay type: cell-based, Escherichia coli; conditions: for Effect on growth of pb15 (in words): AMP at 40 µM
Method in brief: as §1

E. coli strain pb3 [4] = conditions: strain pb3, urinary tract infection; ref Basra et al. 15; cited from earlier work
E. coli strain pb5 = conditions: strain pb5, respiratory; ref Basra et al. 15; cited from earlier work
E. coli strain pb15 [5] = conditions: strain pb15, blood; ref Basra et al. 15; cited from earlier work
[6] = 2-fold serial dilution 40 to 5 µM, triplicates, compared with WT peptide

Compound | Concentration giving significant growth inhibition of pb3 (E. coli strain pb3 [1]) | Growth inhibition across all three clinical strains (in words) [2] | Effect on growth of pb3 (in words) (E. coli strain pb3 [1]) | Effect on growth of pb35 (in words) (E. coli strain pb35) | Effect on growth of pb15 (in words) (E. coli strain pb15 [3]) | further results
ILPWLWPWWPWRR [IndoK5L] | 20 µM | equivalent response across all three strains |  |  |  | Concentration giving significant growth inhibition of pb35 (E. coli strain pb35; [6]): 20 µM
ILPWDWPWWPWRR [IndoK5D] | 20 µM | equivalent response across all three strains |  |  |  | Concentration giving significant growth inhibition of pb15 (E. coli strain pb15 [3]; [6]): 10 µM
ILPWCWPWWPWRR [IndoK5C] |  |  | greater effect | greater effect | reduced but still significant effect | 
CC(C)(O/N=C(\C(=O)N[C@@H]1C(=O)N2C(C(=O)[O-])=C(C[n+]3ccccc3)CS[C@H]12)c1csc(N)n1)C(=O)O [CAZ, ceftazidime] |  |  |  |  |  | CAZ MIC (E. coli strain pb3 [4]): 4 µg/mL; CAZ MIC (E. coli strain pb5): 0.5 µg/mL; CAZ MIC (E. coli strain pb15 [5]): 128 µg/mL
ILPWAWPWWPWRR [IndoK5A] |  |  | greater effect | greater effect | reduced but still significant effect | 
ILPWKWPWWPWRR [indolicidin, reference compound] |  |  |  |  |  | Dose-response of growth inhibition of pb3 (in words) (E. coli strain pb3 [1]; serial dilution 40 to 5 µM): not inhibited across the concentrations tested

Source: article PMC11220656 (JAC-Antimicrobial Resistance, 2024)
